The text below walks through data of ChEMBL document CHEMBL4513216, “Probing the Open Global Health Chemical Diversity Library for Multistage-Active Starting Points for Next-Generation Antimalarials” (ACS Infect Dis, 2020).

Structures are written as SMILES.

The nature of this data set: Toxicity liver stage against HepG2, at 10uM. Type of data set: cell-based. The arrangement: test concentration 10 uM, cell line HepG2-A16-CD81EGFP. The following applies: human, HepG2-A16-CD81EGFP cells; read-out: INHIBITION
A digest of the protocol: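 Uninfected HepG2-A16-CD81EGFP cells, 3 × 10^3 per well, 1536-well, plated on prespotted compound at 10 μM final, parasite-free screening media added to match infected plates; puromycin 10 μM positive, DMSO 0.5% negative; run in parallel with 48 h PbLuc assay at 37 °C, 5% CO2; viability by CellTiter-Glo luminescence, normalized to controls.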
With `Cc1ccc2c(c1)c(Sc1ccccc1)c(CC(=O)O)n2C`, the cytotoxicity at 10 µM turned out to be 3.56%.
Consider `CCc1nc(CNC(=O)C2CCC(=O)N(Cc3ccccc3F)C2)no1` (stereo not drawn), for which the cytotoxicity at 10 µM was -1.88%.
To `COc1ccc2[nH]cc(C(=O)CNc3nccs3)c2c1` belongs 4.32%; to `CCc1cc(=O)[nH]c2nnc(SCC(=O)NC)n12`, -4.06%.
As for `CNC(=O)Cn1nc(C(C)C)c2cnn(C(C)(C)C)c2c1=O`, the cytotoxicity at 10 µM was -7.67%.
`O=C(Cn1cc(-c2ccccc2)ncc1=O)Nc1nnc[nH]1`: the cytotoxicity at 10 µM was 20.3%.
For the compound `CCc1oc2ccc(NS(C)(=O)=O)cc2c1C(=O)OC`, the cytotoxicity at 10 µM amounted to 6.8%.
In the case of `CCn1nccc1CNC(=O)CCC1CCCC1`, the cytotoxicity at 10 µM is 11.4%.
Turning to `CCn1nc(C)c(NC(=O)C(C)C)c1C`, the cytotoxicity at 10 µM came out at 1.73%.
As to `NC(=O)C1(Cc2ccccc2-c2cncnc2)CCCNC1` (stereo not drawn), the cytotoxicity at 10 µM was determined as 3.35%.
On to `Cc1cc(C(=O)N2CCC(O)(Cn3ccc4ccncc43)CC2)on1`, for which the cytotoxicity at 10 µM stood at 7.55%.
With `O=C(Cn1cnc2cc3c(cc21)OCCCO3)NCCc1ccccc1`, the cytotoxicity at 10 µM turned out to be 7.57%.
For `CNc1cncc(C2CCN(S(C)(=O)=O)CC2)n1`, the cytotoxicity at 10 µM was found to be 3.54%.
The value for `Cc1ccc(S(=O)(=O)N2CCC(c3n[nH]cc3C(=O)N(C)C)CC2)cc1` was -1.73%; that for `Cc1cnc(N2CCOC(C(=O)NCc3ccccc3)C2)s1` (stereo not drawn) was -2.84%.
As to `CCc1ncc(CN2CCc3nc4sc(C)cc4c(=O)n3CC2)cn1`, the cytotoxicity at 10 µM is -6.47%.
Consider `O=S(=O)(c1ccc(F)cc1)N1CCCCC1c1cc[nH]n1` (stereo not drawn), for which the cytotoxicity at 10 µM is -3.55%.
As for `COc1ccc(Br)cc1SCCCS(C)(=O)=O`, the cytotoxicity at 10 µM worked out at 3.85%.
Take `COc1ccc(C(C)NCc2ccnn2C)cc1Cn1cccn1` (stereo not drawn): the cytotoxicity at 10 µM was found to be 7.57%.
To `Cn1cc(-c2noc(C3(C)CCOCC3)n2)cn1` belongs -5.65%; to `CCN(C)c1ccc(CNC(=O)CCn2cc(C)cn2)cc1F`, -9.51%.
As for `CC(NC(=O)NC1CCN(Cc2ccncc2)CC1)c1cccc(F)c1` (stereo not drawn), the cytotoxicity at 10 µM is -12.5%.
Consider `O=C(c1ccn(-c2ccc(F)cc2)n1)N(CCO)Cc1cccnc1`, for which the cytotoxicity at 10 µM is 17.5%.
Take `CC(C)c1nc(CNc2ccc(N3CCC(CO)CC3)cn2)cs1`: the cytotoxicity at 10 µM was -2.6%.
Take `c1ccc(C2(NCC3CNc4ccnn4C3)CCC2)cc1` (stereo not drawn): the cytotoxicity at 10 µM was -5.34%.
For the compound `O=C(CCCn1cccn1)N1CCCC(n2cncn2)C1` (stereo not drawn), the cytotoxicity at 10 µM was 6.61%.
Consider `COc1ccc(C(CC(=O)O)NC(=O)CCc2cccs2)cc1OC` (stereo not drawn), for which the cytotoxicity at 10 µM is -6.33%.
Turning to `Cc1nn(C)c(C)c1C1CCCN1CCOc1cccc(C#N)c1` (stereo not drawn), the cytotoxicity at 10 µM was -8.41%.
Take `CC(C)C1CCCN1CC(=O)NCc1ccc(OCC(N)=O)cc1` (stereo not drawn): the cytotoxicity at 10 µM was determined as 7.01%.
For `CC1CCC(NC(=O)CNC2(c3ccc(F)cc3)CCOCC2)CC1` (stereo not drawn), the cytotoxicity at 10 µM worked out at 7.79%.
To `CCOC(=O)NC(=O)CSC(C)c1ccccc1F` (stereo not drawn) belongs -15.1%; to `Cc1ccc(C(=O)NCc2ccc(N3CCNC(=O)C3)c(F)c2)cc1`, -3.31%; to `CNS(=O)(=O)c1ccc(CNC(=O)c2cc(C)no2)cc1`, 5.12%.
The value for `CC(NC(=O)NCCNc1cccc(F)c1C#N)c1cccs1` (stereo not drawn) was -1.31%.
In the case of `COCC(NC(=O)c1ccoc1)c1ccc(C)o1` (stereo not drawn), the cytotoxicity at 10 µM was determined as 3.6%.
To `CCC1c2ccccc2CCN1C(=O)c1ccc(OC)nn1` (stereo not drawn) belongs -12.8%.
For `OCCOc1cc(F)ccc1NCc1nc(-c2cccs2)no1`, the cytotoxicity at 10 µM is -46.1%.
`Cc1nc(CN(CCS(C)(=O)=O)C(C)(C)C)no1`: the cytotoxicity at 10 µM was -1.86%.
To `O=C(NCCC1Cc2ccccc2C1)N1CCCC(O)C1` (stereo not drawn) belongs 22.2%; to `COc1ccc(CCC(=O)Nc2ccncc2C)cc1`, 16.1%.
For the compound `COCCNC(=O)C[C@@H]1COC[C@H]2CN(C(=O)COC)C[C@@H]12`, the cytotoxicity at 10 µM is -96.5%.
For the compound `COC[C@@]12CCO[C@@H]1CCN(C(=O)C1CCOCC1)C2`, the cytotoxicity at 10 µM was -106%.
`CCS(=O)(=O)N1CCC2(CCN(Cc3ccc(C)o3)C2)C1` (stereo not drawn): the cytotoxicity at 10 µM is -116%.
On to `CC(=O)Nc1nc(C)c(S(=O)(=O)NCCc2cccnc2)s1`, for which the cytotoxicity at 10 µM is -10.5%.
Consider `CC(C)[C@H]1CN(Cc2nccn2C)C[C@@H]1NC(=O)CCS(C)(=O)=O`, for which the cytotoxicity at 10 µM is -8.85%.
As for `CCN(CCO)C[C@@H]1CN(c2cc(C(F)(F)F)cc(C)n2)C[C@@H]1CO`, the cytotoxicity at 10 µM is -1.7%.
Consider `Cc1c(C(=O)N2CCC3(CCCNC3=O)C2)sc2nc[nH]c(=O)c12` (stereo not drawn), for which the cytotoxicity at 10 µM is -10.7%.
With `COc1ccc2c(c1)OCC(CNC(=O)c1cnc(O)cn1)C2` (stereo not drawn), the cytotoxicity at 10 µM is -1.09%.
Take `CN1CCN2CCN(Cc3cc(=O)n4c5c(cccc35)CCC4)CC2C1` (stereo not drawn): the cytotoxicity at 10 µM came out at 9.05%.
As to `CCCN1CCC(N2CCOC(Cc3cccc(OC)c3)C2)CC1` (stereo not drawn), the cytotoxicity at 10 µM amounted to 8.69%.
In the case of `COC[C@]1(O)CCN(c2cc(C3CC3)ncn2)CC1(C)C`, the cytotoxicity at 10 µM was -1.53%.
With `COc1ccc(-n2cccn2)c(CN2CCC3(CCCNC3)C2)c1` (stereo not drawn), the cytotoxicity at 10 µM was -1.09%.
To `CCCN1CCN(C(=O)c2cccc3cccnc23)[C@H]2CS(=O)(=O)C[C@H]21` belongs 4.36%; to `Cc1nn(C)c2nc(N3CCC(C(O)c4nccn4C)CC3)sc12` (stereo not drawn), 0.79%; to `CC(C)n1cnnc1Cn1ccc2ncccc2c1=O`, 0.86%.
Regarding `CC(C)CCN1CCNC(=O)C1CC(=O)NCCc1cc(O)ncn1` (stereo not drawn), the cytotoxicity at 10 µM was -0.806%.
On to `O=C(NCC(O)c1cccc(O)c1)C1CCN(C2CCCCC2)CC1` (stereo not drawn), for which the cytotoxicity at 10 µM was 7.16%.
Take `c1ccc2c(c1)CC(Cc1cc(N3CCCC3)cnn1)CO2` (stereo not drawn): the cytotoxicity at 10 µM was -6.03%.
Regarding `O=C(c1cn2cc(Cl)ccc2n1)N1CCC(CCn2cccn2)CC1`, the cytotoxicity at 10 µM was -10.2%.
The value for `Cc1noc(C)c1C1CCCN1C(=O)c1cn2ccsc2n1` (stereo not drawn) was 12.3%; that for `O=C(c1cc(Cn2ccc3ccccc32)[nH]n1)N1CCCCC1CO` (stereo not drawn) was 6.03%.
As for `CC[C@@]1(O)CCN(C(=O)c2ccoc2)C[C@H]1O`, the cytotoxicity at 10 µM is 4.63%.
`COCCN(Cc1cccc(OCCO)c1)Cc1ccccc1F`: the cytotoxicity at 10 µM is -9.53%.
With `CC1=C(C(=O)N2CCCC(Cn3cc(CO)nn3)C2)OCCO1` (stereo not drawn), the cytotoxicity at 10 µM worked out at 0.92%.
In the case of `COCCCN(Cc1cnc(-c2cccs2)nc1)C1CCN(C)CC1`, the cytotoxicity at 10 µM is -3.85%.
To `CCC1CN(C(=O)c2cncc(C)c2)CCC(=O)N1Cc1ccccc1` (stereo not drawn) belongs 9.33%; to `CC(NC(=O)Cc1cc2c(cc1Cl)OCCO2)c1ccncn1` (stereo not drawn), -6.29%; to `CC(C)c1cc(N2CCC[C@H](N)C2)n2nccc2n1`, -5.42%.
For `Cc1ccc(C)c(OCc2cc(C(=O)N(C)Cc3cnn(C)c3)no2)c1`, the cytotoxicity at 10 µM is -6.12%.
The value for `COc1ccccc1N1CCC(N2CCOC(C(F)(F)F)C2)CC1` (stereo not drawn) was -1.45%; that for `CCn1cc(CN2CCC(c3ccncc3)CC2)cc1C#N` was -5.38%; that for `CCN(CC)C(=O)[C@@H]1C[C@H](NC(=O)c2cccn2C(C)C)CN1C` was 7.57%.
Consider `CCCOCC1CCN(C(=O)Cn2cccc(OC)c2=O)C1` (stereo not drawn), for which the cytotoxicity at 10 µM came out at 5.88%.
In the case of `Cc1nc(CN2CCC(Oc3ccc(F)cc3C)(C(=O)O)CC2)co1`, the cytotoxicity at 10 µM turned out to be 2.28%.
Take `Cc1nn(CCO)cc1CN1CCCN(C2CCCC2)CC1`: the cytotoxicity at 10 µM worked out at 0.292%.
`COCCn1cncc1Cn1ncc2ccccc2c1=O`: the cytotoxicity at 10 µM amounted to 1.77%.
For `O=C(N[C@@H]1CCN(Cc2cccc3nonc23)C[C@H]1O)c1cccnc1`, the cytotoxicity at 10 µM was -2.3%.
The value for `Cn1ccc2cc(C(=O)N3CCOCC3)ccc21` was 1.91%; that for `COc1ccc(-n2cccn2)cc1S(=O)(=O)N1C[C@H](C2CC2)[C@@H](N)C1` was 4.69%; that for `Cc1cc(-c2nnc(SCC(=O)O)n2C(C)c2ccccc2)nn1C` (stereo not drawn) was -1.1%.
For `CCOC(=O)N1CC(C)=C(C)CN1C(=O)Nc1ccc(Cl)c(Cl)c1`, the cytotoxicity at 10 µM was -0.113%.
With `Cc1ncncc1C(=O)NCCn1nc2ccccn2c1=O`, the cytotoxicity at 10 µM was -6.89%.
For the compound `O=C(c1ccc(N2CCOCC2)nc1)N1CCCC(n2ccnc2)C1` (stereo not drawn), the cytotoxicity at 10 µM was -18.2%.
To `COc1cccc(COCC(=O)N2CCCC(n3cccn3)C2)c1` (stereo not drawn) belongs -0.363%.
With `CCn1cnnc1C1CCN(C(=O)c2cccc3c2ccn3C)CC1`, the cytotoxicity at 10 µM is -8%.
As to `CSc1nccn1-c1cccc(C(=O)NCc2nnc(C)n2C)c1`, the cytotoxicity at 10 µM is -9.46%.
Take `Cn1cnc2c1CCN(Cc1csc(-c3ccsc3)n1)C2`: the cytotoxicity at 10 µM was -8.78%.
On to `O=C(Nc1cccc2c1CCCC2)C1CCCN1c1nccs1` (stereo not drawn), for which the cytotoxicity at 10 µM is -4.15%.
As to `COCCOc1ncccc1C(=O)Nc1ccc(-n2cncn2)c(F)c1`, the cytotoxicity at 10 µM was -0.138%.
As to `CCn1cc(NC(=O)NCC(C)O)cn1` (stereo not drawn), the cytotoxicity at 10 µM is -4.84%.
For the compound `Cc1nccn1CC1CCCN1S(=O)(=O)Cc1ccccc1F` (stereo not drawn), the cytotoxicity at 10 µM was -3.33%.
Take `Cc1ccc2cc(C(=O)NCCn3nc4ccccn4c3=O)[nH]c2c1`: the cytotoxicity at 10 µM is 2.95%.
The value for `CN(C)C(=O)c1sc2ncccc2c1C1CNCCO1` (stereo not drawn) was 2.35%; that for `Cc1ccc(CN2CC[C@H]3[C@H](CO[C@H]3CN(C)C)C2)o1` was -129%; that for `Cc1nn(CCO)c(C)c1CNC1CCOc2ccccc21` (stereo not drawn) was 14.4%.
The value for `O=C1COC2(COCCN(Cc3ccsc3)C2)CN1c1ccc(F)cc1` (stereo not drawn) was 2.83%; that for `CSc1ccc(-c2cc(CN)nc3ccnn23)cc1` was -7.5%; that for `CCc1noc(CN2C[C@@H]3CC[C@H]2CN(C2Cc4ccccc4C2)C3)n1` was -0.268%.
